Laboratory results reported in ChEMBL document CHEMBL4513216, “Probing the Open Global Health Chemical Diversity Library for Multistage-Active Starting Points for Next-Generation Antimalarials” (ACS Infect Dis, 2020).

Test: Toxicity liver stage against HepG2, at 10uM
Type: cell-based
Design: test concentration 10 uM, cell line HepG2-A16-CD81EGFP
Conditions: human, HepG2-A16-CD81EGFP cells; read-out: INHIBITION
Procedure, shortened: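 Uninfected HepG2-A16-CD81EGFP cells, 3 × 10^3 per well, 1536-well, plated on prespotted compound at 10 μM final, parasite-free screening media added to match infected plates; puromycin 10 μM positive, DMSO 0.5% negative; run in parallel with 48 h PbLuc assay at 37 °C, 5% CO2; viability by CellTiter-Glo luminescence, normalized to controls.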

| SMILES | cytotoxicity at 10 µM |
| --- | --- |
| CN(C)C(=O)CSc1nnc(CCNC(=O)OC(C)(C)C)o1 | 13.7% |
| Cc1nc(N2CCOCC2)nc(C)c1NS(=O)(=O)c1ccccc1 | -1.44% |
| COc1ncc(NS(=O)(=O)c2ccc(F)c(F)c2)c(OC)n1 | -7.76% |
| COc1ccc(C2SC(C)=Nc3c2c(=O)[nH]n3C2CCCCC2)cc1O (stereo not drawn) | 1% |
| O=C(NCC1(CO)CC1)c1cccc2ccccc12 | -12.5% |
| CCOCC(=O)N1CCC(Oc2ccc(C(F)(F)F)cn2)CC1 | 11.7% |
| O=C(NCC1CC1)C1CN(C(=O)c2cccc(Cl)c2)CC12CCOCC2 (stereo not drawn) | 1.18% |
| O=C(O)Cn1nc(C2CC2)c2c(-c3cccs3)ccnc21 | -11.6% |
| CCn1nc(C)c2nc(C(C)C)nc(N(C)Cc3ccco3)c21 | 15.6% |
| CCN(Cc1c(C)nn(CC)c1C)S(=O)(=O)c1cnn(C)c1 | 4.98% |
| COc1ccc(CC(=O)N2CCN(Cc3ccco3)C[C@@H]2C)cc1OC | 3.88% |
| CC(=O)N1CCC1c1cc(NC2CCOCC2)nc(C)n1 (stereo not drawn) | 1.79% |
| Cc1cc(C)nc(Nc2cc(C)nc(C3CCN(C(C)C)C3)n2)n1 (stereo not drawn) | 3.06% |
| c1ccc(CCN2CCCC2c2cncc(Nc3nncs3)n2)cc1 (stereo not drawn) | 5.62% |
| c1nnc(Nc2cncc(C3CCCN3CC3CC3)n2)s1 (stereo not drawn) | 3.01% |
| CC(=O)N1CCN([C@@H]2CN(C(=O)c3ccccc3)C[C@H]2O)CC1 | -4.8% |
| CN1CCN(c2ccccc2CNC(=O)CSC(F)(F)F)CC1 | 8.27% |
| O=C(Nc1cc(C(F)(F)F)c[nH]c1=O)C1CCNCC1 | 6.01% |
| COCc1nnc(-c2cccc(C(=O)OC(C)C)c2)o1 | -21.8% |
| CC(C)(C)NC(=O)c1cnc(C(C)(C)C)s1 | 3.72% |
| Cc1ccc(-c2nc(C(=O)N(C)CC(=O)N(C)C)cs2)c(C)c1 | -10.1% |
| CC(C)N1CCC(N2CCOC3(CCCC3)C2)C1=O (stereo not drawn) | 1.56% |
| CCNC(=O)NCC1(CN2CCOCC2)CCCCC1 | 6.73% |

| SMILES | cytotoxicity at 10 µM |
| --- | --- |
| O=C(COC1CCCCC1)N1CCN(C(=O)Cc2ccccn2)CC1 | -1.3% |
| CS(=O)(=O)NCC1CCCN(c2ccc(C(F)(F)F)cn2)C1 (stereo not drawn) | -17.3% |
| c1cc(C2CCN(Cc3nc(C4CC4)no3)CC2)[nH]n1 | 7.45% |
| COCc1noc(C2(c3ccc(F)cc3)CC2)n1 | -2.93% |
| O=C(NS(=O)(=O)Cc1ccc(F)cc1)C1CCc2ccccc21 (stereo not drawn) | -13.1% |
| CCN(CC)Cc1ccc(C(=O)NC2CCc3ccccc32)o1 (stereo not drawn) | -3.97% |
| COc1cc(C(C)=O)ccc1SCC(=O)Nc1cccc(C)n1 | 15.1% |
| CCN(Cc1cccc(-c2ccncc2)c1)S(N)(=O)=O | -12.6% |
| Cc1cc(=O)n(C)cc1NC(=O)Cc1ccc(C(F)(F)F)cc1 | -14% |
| COc1ccc(Cl)cc1-c1cc(NC(=O)CNC(=O)C2CC2)[nH]n1 | -3.61% |
| Cn1c(N)nnc1SCc1ccc(Cl)cc1Br | 1.48% |
| CCc1nc(CN2CCC(C(=O)N(C)C)CC2)cs1 | 3.05% |
| c1n[nH]cc1CCCN1CCC(OC2CCCCC2)CC1 | 2.97% |
| Cc1ncc(CNc2ccc(C(=O)NCc3ccco3)cc2C)s1 | -10.5% |
| Cc1nc(C2CN(Cc3ccc(F)cc3Br)CCO2)no1 (stereo not drawn) | -4.75% |
| O=C(CNC(=O)C1CC1)NCC1CCCC1 | 2.12% |
| CC(C)CCOc1ccc(C(C)NC(=O)Cn2cccnc2=O)cc1 (stereo not drawn) | -4.24% |
| COCc1nc2cc(NCc3ccc(C)o3)ccc2o1 | -9.41% |
| COCCN1CCN(C(C)C(=O)Nc2ccnn2C(C)C)CC1 (stereo not drawn) | -8.83% |
| Cc1cc(CN2CCN(C(=O)CCc3cccc(F)c3F)CC2)on1 | -6.16% |
| Cc1cc(CNC2CCCN(c3cccnn3)C2)no1 (stereo not drawn) | -15% |
| Cc1nn(C(C)C)c(C)c1NC(=O)c1ccccc1 | -11.7% |
| COCc1ccccc1C(=O)NCCCN1CCCC1C(=O)N(C)C (stereo not drawn) | -14.5% |

| SMILES | cytotoxicity at 10 µM |
| --- | --- |
| CCNC(=O)[C@@H]1C[C@@H](N)CN1Cc1ccc2cccc(Cl)c2n1 | 12.9% |
| CCN(Cc1noc(C2CCC2)n1)C(=O)CCc1cc2n(n1)CCNC2 | 10.5% |
| CC1=C(C(=O)N(C)Cc2noc3c2CCCC3)C(C)NC(=O)N1 (stereo not drawn) | -0.844% |
| CSCCC(O)C(=O)N1CCN(Cc2cccc(Cl)c2)CC1 (stereo not drawn) | 6.48% |
| CCN(Cc1cc(F)c(OC)c(Cl)c1)Cc1nc(COC)no1 | 3.98% |
| Cc1cccc(-n2nc(CC(C)C)nc2CCC(=O)N(C)C)c1 | -9.61% |
| Cc1cc2occ(CC(=O)N3CCC(O)(CN(C)C)C3)c2cc1Cl (stereo not drawn) | -6.55% |
| COCCN(C)C[C@H]1C[C@H](CO)CN(C(=O)c2ccn(C)c(=O)c2)C1 | -2.75% |
| CCCc1nnc(N2CCN(c3cccc(OC)c3)C(=O)C2)o1 | 9.52% |
| Cc1cc(C(=O)N2CCc3c(ncnc3N3CCOCC3)C2)[nH]n1 | -5.92% |
| CN(Cc1ccsc1)Cc1nc(-c2cnccn2)no1 | -0.164% |
| Cc1n[nH]c(C)c1CCC(=O)N(C)Cc1cn[nH]c1-c1ccc(F)cc1 | 7.86% |
| CC(Cn1cncn1)NCc1ccc2nonc2c1 (stereo not drawn) | 3.05% |
| CN(Cc1ccsc1)Cc1ccc(C2CCCCO2)o1 (stereo not drawn) | -2.11% |
| COCCN1CCc2onc(C(c3ccccc3)c3ccccc3)c2C1 | -7.35% |
| Cn1ccnc1-c1nccn1C[C@@H]1CCCN2CCCC[C@H]12 | 2.68% |
| COc1cc(N2CCC(c3nccn3Cc3ccccc3)CC2)ncn1 | 5.44% |
| CCc1cc(CN(C)C(=O)c2nnc(CN(C)C)o2)on1 | 1.77% |
| C=C(C)COc1ccccc1NC(=O)N1CCOCC(CO)C1 (stereo not drawn) | -1.57% |
| O=C1N(C2CCOCC2)CCCC12CCN(c1ncccc1Cl)C2 (stereo not drawn) | -129% |
| Cc1cccc(-c2nccn2-c2cccc(CC(=O)O)c2)n1 | 4.55% |
| COc1cc(C(=O)N2Cc3cnc(C(C)(C)C)nc3C2)ccn1 | 2.03% |
| Cc1nc(N2CCOc3ccc(CO)cc3C2)c2nc(C)oc2n1 | 7.91% |

| SMILES | cytotoxicity at 10 µM |
| --- | --- |
| Cc1cc(N2CCCC(O)(CN(C)C)C2)c2cc3c(cc2n1)OCO3 (stereo not drawn) | 0.935% |
| Cc1cc2[nH]c(=O)oc2cc1S(=O)(=O)N1CCCC(N(C)C)CC1 (stereo not drawn) | 0.74% |
| Cc1cc2c(c(-c3c[nH]c(C)n3)c1)OC(CN)C2 (stereo not drawn) | 4.24% |
| Cc1cccc(C(C(=O)N2CC(c3ccncc3)C2)N(C)C)c1 (stereo not drawn) | -8.29% |
| COCCC1CCN([C@@H]2c3ccccc3C3(CCNCC3)[C@H]2O)CC1 | 1.35% |
| CSc1ccccc1C(=O)Nc1ccc(OC2CCN(C)CC2)cc1 | 3.39% |
| CCOc1cccc(C2CC(=O)NCc3nc(N(C)C)sc32)c1 (stereo not drawn) | -10.9% |
| O=C(CSCC1CC1)N1CCc2[nH]nc(COc3ccccc3)c2C1 | -7.01% |
| COC(=O)NCC(=O)N1CCCCC1c1nc2cc(F)ccc2[nH]1 (stereo not drawn) | -1.41% |
| CC(Cn1cncn1)NC1CCN(Cc2cccc(O)c2)CC1 (stereo not drawn) | 2.64% |
| CC(C)Oc1cc(N2C[C@@H](C)O[C@@H](C)C2)nc(N)n1 | -9.15% |
| Cc1nc(N2CCN(C(=O)C(C)(C)C)CC2)cc(-n2cnc(C)c2C)n1 | -23.2% |
| Cc1nc(C(=O)N2CCC(Cc3cnc4[nH]ccc4c3)C2)co1 (stereo not drawn) | 9.36% |
| NS(=O)(=O)Cc1ccc(CNc2cncc(-n3cccn3)n2)cc1 | 6.1% |
| Fc1cc(CN2CCCC2Cn2cncn2)c2ncccc2c1 (stereo not drawn) | -14.1% |
| Cc1cnn(C2CCCN(C(=O)Cc3ccc(C)s3)C2)c1 (stereo not drawn) | -13.4% |
| Cc1ccc(N2CCCC(NCc3nnc(-c4ccco4)o3)C2)nn1 (stereo not drawn) | -9.07% |
| CC(OCC1CC1)C(=O)N1CCCN(Cc2cscn2)CC1 (stereo not drawn) | -5.16% |
| COc1cccc(CNCC2CN(C)CCO2)c1 (stereo not drawn) | -15.2% |
| Cn1cnnc1C1CCN(C(=O)CCOc2ccc(Cl)cc2)CC1 | -8.94% |
| CC(c1ccc(F)cc1)N1CCN(Cc2nccn2C)CC1 (stereo not drawn) | -25.7% |
| O=C(NCc1ccco1)N(CCCO)C1CCCc2ccccc21 (stereo not drawn) | -9.53% |
| CCOc1ccc(NC(=O)N(C)Cc2cnn(C)c2)c(C)c1 | -9.63% |

| SMILES | cytotoxicity at 10 µM |
| --- | --- |
| CC(C)n1nc2c(cc1=O)CN(CCCN1CCCC1=O)CC2 | -8.08% |
| Cc1cc(C(=O)NC(COCC(C)C)c2ccco2)no1 (stereo not drawn) | -8.71% |
| O=C(NCc1nncn1-c1ccccc1)C1CCCC1 | -11.5% |
| O=C(NCC(=O)N1CCCC(n2cncn2)C1)OCc1ccccc1 (stereo not drawn) | -13.5% |
| CN1N=C(C(=O)N2CCCC(n3cccn3)C2)CCC1=O (stereo not drawn) | -19% |
| c1ccc(-c2cc(CN3CCCC(Cn4cncn4)C3)on2)cc1 (stereo not drawn) | -15.9% |
| CCC(C)C(=O)NCc1cccc(N2CCCCC2=O)c1 (stereo not drawn) | -6.93% |
| Cc1nc(CC(=O)N2CCC(Nc3cccnn3)CC2)cs1 | -9.45% |
| CCc1csc(C2CCCN(C(=O)c3ccc(OC)nn3)C2)n1 (stereo not drawn) | -8.8% |
| OCCN1CCN(Cc2coc(-c3ccc(Cl)cc3)n2)CC1 | -13.6% |
| CN1CCOC(CN(C(=O)Cc2ccccc2F)c2nccs2)C1 (stereo not drawn) | -11.7% |
| Cc1nc(CNC(=O)NCC(O)c2ccc(F)cc2F)cs1 (stereo not drawn) | 6.5% |
| c1ccc2cc(OCCN3CCn4c(nnc4C4CC4)C3)ccc2c1 | 5.49% |
| O=C(Nc1ccccc1F)N1CCN(Cc2noc(C3CC3)n2)CC1 | -0.144% |
| COc1cc(C(=O)N2CCC(c3n[nH]c(C4CC4)n3)CC2)ccc1C | 3.37% |
| CN(Cc1nc(N)c2ccccc2n1)CC1CCCN1c1cccnn1 (stereo not drawn) | -1.4% |
| Cn1nc(CN2CCCC2)c2c1CN(CC1CC1)CC2 | -3.27% |
| O=C(c1ccnnc1)N1C[C@@H]2OCCN(CCN3CCCC3)[C@@H]2C1 | 4.22% |
| c1csc(CN2CCOCC3(CCN(C4CCOCC4)C3)C2)c1 (stereo not drawn) | -0.608% |
| N#CC1Sc2nnc(-c3ccccc3F)n2N=C1N (stereo not drawn) | -0.634% |
| CC(=O)Nc1c(C)noc1C=Cc1ccc(C)c(S(=O)(=O)NC2CC2)c1 | 0.905% |
